From PubChem
A selection: hits, their analogues and other compounds. The true share with any hit is near 12%.
Diaph act CS = diaphorase activation or chemical reduction counter-screen; hit rate 0.005% among 190,000; activation factor at 20 µM; AID 1229; Diaphorase/resazurin coupled assay, resorufin fluorescence, 16 min; active compounds read high; 1 = vehicle wells, 0 = NADH-free wells;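 active = diaphorase activity raised at least twofold by the compound at 20 µM; inactive = activation factor below 2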
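Material: Purified diaphorase enzyme from Clostridium kluyveri | Buffer or medium: 50 mM HEPES pH 7.4 with 4.542 mM MgCl2, 0.005% Tween 20 | Times: 16 min enzyme reaction, ambient temperature | Signal: Red resorufin fluorescence at 544/590 nm excitation/emission | Measure: Increased resorufin signal from activators or reducing compounds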
Diaph inh CS = diaphorase inhibition or chemical oxidation counter-screen; hit rate 0.69% among 190,000; AID 1217; diaphorase resazurin-to-resorufin fluorescence, NADH, 16 min; bacterial (C. kluyveri) enzyme, not human; inhibition, % at 20 µM;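 active = primary screen inhibition at 20 µM above a set limit, cut at about 50% in these data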;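 note: plate controls were DMSO with full reaction for no effect and wells lacking NADH for full effect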
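System: Diaphorase enzyme from Clostridium kluyveri | Amount: Enzyme working solution with 0.14 U/mL diaphorase | Benchmarks: No-NADH positive control and DMSO neutral control | Signal: Fluorescence of resorufin formed from resazurin, Ex 544/Em 590 nm | Schedule: 16-min room-temperature incubation before reading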
WT yeast gro inh = growth inhibition of WT yeast, mitochondrial fusion screen; mitochondrial fusion phenotypic screen, WT strain; inhibition, % at 10 µM; hit rate 2.1% among 190,000; in the data active = inhibition above about 58%; tested in S. cerevisiae
Lmaj promast = Leishmania major promastigote growth inhibition | Leishmania major promastigotes, resazurin fluorescence viability | inhibition, % at 10 µM | hit rate 9% among 200,000; in the data active = inhibition above about 50%;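 note: promastigotes grown with compound for 44 hours at 28 °C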
ROMK primary = human ROMK K+ channel modulation, primary screen; P48048; Tet-inducible ROMK, thallium flux fluorescence; actives lie on both sides; B-score at 10 µM; hit rate 2% among 130,000; AID 1918;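 active = signal ratio slope over the read window, or its plate-corrected B-score, at least 3 SD from the plate mean, either direction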;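 note: B-score of the F/F0 ratio slope over 7 to 12 s after thallium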
KCC2 mod = modulates chloride dependent transport by human KCC2 | B-score of Tl+ flux slope (higher = more flux/activation; lower = inhibition) at 10 µM | hit rate 2.2% among 190,000 | KCC2 cells, thallium flux FluoZin-2 fluorescence;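 active = thallium flux slope and its plate-corrected score both differing from the plate sample mean at a set confidence after two filtering rounds, in either direction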;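 note: slope of fluorescence scaled to starting intensity during 10 to 20 s after thallium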
Active calls of the source: *; nt = no result shown.

SMILES	Diaph act CS	Diaph inh CS	WT yeast gro inh	Lmaj promast	ROMK primary	KCC2 mod
CCC(=O)N(CCc1ccc(OC)c(OC)c1)Cc1cc2ccc(C)cc2n2nnnc12	0.9	6.0	-4.7	19.0	-0.016	-0.772
COc1ccc(C(=O)NC(=S)NNC(=O)CNC(=O)C2CCCCC2)cc1	0.4	59.3*	-7.9	0.8	0.284	1.37
COc1ccc2c(CC(=O)NCCN3C(=O)S/C(=C\c4cccnc4)C3=O)coc2c1	0.8	18.3	-4.2	7.5	0.477	0.984
Cc1ccccc1OCC(O)CN1CCC(C)CC1 (configuration not stated)	0.9	5.4	2.7	71.7*	-0.242	0.457
N#Cc1ccsc1NC(=O)CN1CCCCCC1	0.9	14.2	-4.1	58.6*	nt	1.33
O=C(O)c1cc(-c2ccc(Cl)cc2)n(-c2ccc(Cl)cc2)n1	0.8	20.2	-4.5	10.0	1.94	-2.55
Cc1ccc(S(=O)(=O)N2CCOCC2)cc1C(=O)Nc1ccc(S(=O)(=O)Nc2nccs2)cc1	0.8	15.4	0.8	-5.2	-1.08	0.258
Cc1nc2ccccc2c(=O)n1NC(=O)C1CCCCC1	0.9	7.9	-8.7	1.9	nt	nt
COc1ccc(CN2CCNC(=O)C2CC(=O)NC2Cc3ccccc3C2)c(OC)c1 (configuration not stated)	0.9	7.3	-15.5	-5.6	0.117	nt
CCCC(=O)c1ccc(O)cc1O	nt	nt	nt	nt	nt	2.12
Fc1cccc(Cc2noc(CN3CCCN(C4Cc5ccccc5C4)CC3)n2)c1	nt	nt	6.2	87.9*	nt	2.01
COc1ccccc1-c1nnc(SC(C(=O)c2c[nH]c3ccccc23)c2ccccc2)n1C (configuration not stated)	0.8	24.5	2.1	8.2	nt	-1.99
O=C(CSc1nnc(-c2n[nH]c3ccccc23)n1-c1ccccc1)Nc1ccccc1Cl	0.8	15.0	-11.4	60.4*	0.0113	-0.271
Cc1cc(NC(=O)c2ccc([N+](=O)[O-])o2)ccc1NC(=O)c1ccco1	1	-3.6	55.8	99.8*	-0.578	-1.42
CCCS(=O)(=O)N1CCC(C(=O)NCCN(C)Cc2ccccc2)CC1	0.9	8.5	8.1	60.9*	-0.47	nt
COc1ccc(/C=N/N2CCOCC2)cc1O	0.9	9.8	-8.2	-1.5	-0.734	0.124
COc1cc(NC(=O)C23CC4CC(C2)CC(n2cnc([N+](=O)[O-])n2)(C4)C3)cc(OC)c1	0.8	17.5	0.6	75.6*	-0.194	0.273
CCOC(=O)c1ccc(NC(=S)N(CCCN2CCCC(C)C2)Cc2cccs2)cc1 (configuration not stated)	0.9	6.4	-1.5	96.9*	0.562	0.309
O=C(CCN1CCCCC1)c1ccccc1	1.1	-6.3	-13.0	73.7*	-0.505	-0.165
Cc1ccc(Nc2nnc(SCc3cc(=O)n4cc(C)ccc4n3)s2)cc1	0.9	12.9	2.8	67.7*	nt	-0.42
CCOC(=O)N1CCN(CCC(=O)Nc2ccc(C)c(Br)c2)CC1	0.9	5.4	0.0	73.5*	nt	-2.21
COc1ccc(CNC(=O)CSc2nnc3c(Cl)cc(C(F)(F)F)cn23)cc1OC	0.8	15.4	-16.5	-6.6	nt	0.643
COc1cc(OC)c(C(=O)NNC(=S)NC2CCCCC2)cc1OC	0.9	10.2	4.9	50.7*	-0.105	-0.242
CCNc1ccc(C(=O)N/N=C/c2c(C)nn(-c3ccccc3)c2N2CCCC2)cc1[N+](=O)[O-]	0.8	18.7	4.4	3.2	1.23	-2.04
O=C(c1ccccc1)c1ccc(N2CCCC2)cc1	0.7	28.1	-1.6	34.2	0.274	nt
SMILES	Diaph act CS	Diaph inh CS	WT yeast gro inh	Lmaj promast	ROMK primary	KCC2 mod
CCOC(=O)c1c(C)c(C(=O)Nc2ccccc2)c(C)n1CC	0.8	16.5	26.8	7.0	0.378	-1.97
COC(=O)c1oc2c(c1C)C(=O)CC(C)(C)C2	0.9	6.6	-2.9	-6.3	-0.263	0.0199
CC(C)Cc1nc2sc3c(c2c(=O)n1N)CC(C)(C)OC3	nt	nt	nt	nt	0	-0.134
CCc1c(C)nc(Nc2nc(C)c3ccc(OC)cc3n2)[nH]c1=O	1	1.9	62.4*	94.1*	0.00864	0.841
CCOc1ccc(/C=C/C(=O)Nc2ccc(C(N)=O)cc2)cc1OC	1.1	-11.0	-12.2	-7.7	0.139	0.0528
CCOc1ccc(NC(=O)N(C2CCCCC2)C(C)c2ccncc2)cc1 (configuration not stated)	0.8	17.2	-7.3	45.6	nt	nt
CC(C)[C@H](NS(=O)(=O)c1ccccc1)C(=O)OCn1nnc2ccccc2c1=O	0.9	12.8	-8.6	-1.5	1.57	nt
N=c1n(CCN2CCCCC2)c2ccccc2n1CC(O)c1cccc(Br)c1 (configuration not stated)	0.9	8.0	-5.7	100.5*	nt	0.22
CCCCCn1c2c(c(=N)c3ccccc31)CCC2	nt	nt	nt	nt	-1.43	-0.533
O=C(Cn1cc(C(F)(F)F)cc(Cl)c1=O)NCCc1ccccc1	1	4.3	16.7	-1.9	0.217	-0.00392
O=C(Cn1nc(C(F)F)cc1C(F)F)NNC(=S)Nc1ccc([N+](=O)[O-])cc1	0.5	52.0*	-4.8	-6.9	-0.35	nt
O=C(NCc1ccco1)c1cccc(-c2nnc(-c3ccccc3)o2)c1	0.8	15.2	1.9	32.3	nt	-0.4
Cc1ccc(-c2cc(C(=O)N3CCN(c4ncccn4)CC3)c3cc(Br)ccc3n2)o1	0.8	18.8	-7.1	43.1	-0.338	1.11
Cc1cccc(C2Nc3ccccc3C(=O)N2CCc2ccccc2)n1 (configuration not stated)	0.8	18.4	6.4	3.5	-0.51	nt
O=C(Cn1nnc(-c2ccccc2)n1)NCc1ccco1	0.8	16.0	-8.3	11.2	0.0576	nt
CCN(CC)CCNC(=O)Cn1nc(Cc2ccccc2)c2ccccc2c1=O	0.9	14.3	59.9*	1.5	0.0449	nt
O/N=C/c1cc(Br)ccc1OCc1ccccc1F	nt	nt	nt	99.6*	nt	nt
O=C(NCCCO)Nc1ccc2nc(-c3ccco3)c(-c3ccco3)nc2c1	0.4	60.1*	10.5	-5.6	nt	nt
CC(C)=C1SC(N2CCN(c3cccc(Cl)c3)CC2)=NC1=O	0.9	5.3	5.7	67.5*	0.453	-0.656
CCOC(=O)C1=C(O)/C(=C/c2ccc(OCC(=O)O)c(OCC)c2)SC1=Nc1ccccc1	0.8	18.7	-2.7	11.4	-0.267	-0.677
CN(C)S(=O)(=O)c1ccc(NC(=O)CCNC(=O)c2ccc([N+](=O)[O-])cc2)cc1	1.1	-7.1	14.8	2.3	0.23	-0.745
O=C(c1csc(Nc2ccccc2Cl)n1)N1CCCC1	1	-1.8	69.2*	11.0	-0.249	nt
COC(=O)COc1ccccc1/C=C1/NC(=O)NC1=O	0.9	8.4	8.5	53.2*	nt	0.725
Cn1c(=NC(=O)CN2C(=O)C3CC=CCC3C2=O)sc2ccccc21 (configuration not stated)	0.8	21.5	7.3	98.7*	nt	-0.637
Cc1ccc(C(=O)Nc2cccc([N+](=O)[O-])c2)cc1S(=O)(=O)Nc1ccc(NC(=O)c2ccccc2)cc1	0.7	26.5	-11.1	62.3*	nt	0.0589
